Test results reported in ChEMBL document CHEMBL5143731, “N-Acylamino Saccharin as an Emerging Cysteine-Directed Covalent Warhead and Its Application in the Identification of Novel FBPase Inhibitors toward Glucose Reduction” (J Med Chem, 2022).
The source made the active and inactive calls. The rule behind the calls is not given here.

How the values were obtained:
[1] = Half life of the compound in DMSO; format: physicochemical
Method in brief: (§1)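 Electrophile (20 μmol) incubated at 37 °C either in pH 7.4 buffer, or in DMSO-d6/D2O (5:1), with or without glutathione. Decay followed by 1H NMR kinetics. First-order rate constant kpseudo-1st taken from ln[electrophile] versus time; t1/2 = 0.693/(60×k), in min.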

[2] = Half life of the compound in GSH; format: physicochemical; details: GSH (glutathione); method in brief: as §1
[3] = target: T1, Fructose-1,6-bisphosphatase 1 (Homo sapiens, UniProt P09467); assay: Inhibition of human FBPase expressed Escherichia coli BL21 in by malachite green dye based spectrophotometry
T1 sequence (P09467 whole entry): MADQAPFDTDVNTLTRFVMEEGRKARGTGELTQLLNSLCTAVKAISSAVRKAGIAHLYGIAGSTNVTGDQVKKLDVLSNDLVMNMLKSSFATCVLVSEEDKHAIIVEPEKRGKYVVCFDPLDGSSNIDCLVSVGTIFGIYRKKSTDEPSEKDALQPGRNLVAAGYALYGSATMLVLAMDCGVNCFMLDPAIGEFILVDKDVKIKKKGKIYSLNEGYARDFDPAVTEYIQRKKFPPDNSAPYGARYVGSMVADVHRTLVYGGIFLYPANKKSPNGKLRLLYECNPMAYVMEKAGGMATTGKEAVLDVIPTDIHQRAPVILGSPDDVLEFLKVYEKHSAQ
Method in brief: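 His-tagged human liver FBPase expressed in E. coli BL21(DE3) and purified by Ni affinity. Phosphate released from FBP complexed with ammonium molybdate/malachite green and read at 620 nm against a KH2PO4 standard curve (2−60 μM). Initial rates at saturating substrate, fixed effector and varied inhibitor fitted to the Hill equation for IC50.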

[4] = Half life of the compound in buffer; format: physicochemical; method in brief: as §1
[5] = target: T2, Fructose-1,6-bisphosphatase 1 (Homo sapiens) (UniProt P09467); assay: Binding affinity to ABPP-labeled FBPase (unknown origin) by silver staining based streptavidin blotting; details: dose 2-10 µM, DDE = dose-dependent effect
T2 sequence (whole entry): T1 sequence (P09467 whole entry)
Method in brief: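 LO2 cell lysate (2 mg/mL protein, RPMI-1640/10% FBS cultures lysed at 70−80% confluence) or purified FBPase labelled with a series of alkyne probe concentrations, 37 °C, 2 h. CuAAC with 0.5 mM each of biotin-PEG3-azide, ascorbate, THPTA and CuSO4, 37 °C, 1 h. Samples run on 10% SDS-PAGE, then silver staining and streptavidin-HRP blot with ECL detection.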

[6] = target: T2, Fructose-1,6-bisphosphatase 1 (Homo sapiens); assay: Binding affinity to ABPP-labeled FBPase (unknown origin) at 2 to 8 uM by silver staining based streptavidin blotting; details: dose 2-8 µM
Method in brief: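 LO2 lysate (2 mg/mL) treated with 2−8 μM alkyne probe, 37 °C, 2 h. Click-biotinylated by CuAAC (0.5 mM reagents, 1 h, 37 °C), resolved by 10% SDS-PAGE. Probed by silver stain and streptavidin-HRP blot; labelled bands near 35 kDa read. 2 μM iodoacetamide alkyne served as the reference.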

Homo sapiens [7] = species on record: Homo sapiens; assay: Selectivity ratio of IC50 for human FBPase to IC50 for recombinant ALDOC (unknown origin)
Method in brief: (§2)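 Aldolase (ALDOA/B/C) IC50 by NADH-coupled assay: enzyme plus serial compound dilutions, 0.41 mM NADH and TPI in 0.1 M Tris pH 7.4/0.2 M K-acetate, 3 min at 37 °C. Started with FBP and […], A340 read every 30 s for 6 min. Ratios against the FBPase IC50 from malachite green phosphate assay (620 nm).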

Homo sapiens [8] = species on record: Homo sapiens; assay: Selectivity ratio of IC50 for human FBPase to IC50 for human GAPDH
Method in brief: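 Recombinant human GAPDH (His-tag, E. coli; 0.1 mg/mL final) preincubated 30 min with compound in 10 mM sodium pyrophosphate pH 8.5 at 37 °C. Started with arsenate, 4 mM NAD+ and 12 mM G3P; A340 at 4 min. Ratio taken against FBPase IC50 from the malachite green phosphate-release assay.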

Homo sapiens [9] = species on record: Homo sapiens; assay: Selectivity ratio of IC50 for human FBPase to IC50 for recombinant ALDOA (unknown origin); method in brief: as §2
Homo sapiens [10] = species on record: Homo sapiens; assay: Selectivity ratio of IC50 for human FBPase to IC50 for recombinant ALDOB (unknown origin); method in brief: as §2
[11] = target: Tyrosine-protein kinase BTK (Homo sapiens) (UniProt Q06187); assay: Inhibition of BTK (unknown origin) at 300 uM measured after 40 mins in presence of ATP by luminescence assay relative to control
Chain of Tyrosine-protein kinase BTK (Homo sapiens) (Q06187 whole entry): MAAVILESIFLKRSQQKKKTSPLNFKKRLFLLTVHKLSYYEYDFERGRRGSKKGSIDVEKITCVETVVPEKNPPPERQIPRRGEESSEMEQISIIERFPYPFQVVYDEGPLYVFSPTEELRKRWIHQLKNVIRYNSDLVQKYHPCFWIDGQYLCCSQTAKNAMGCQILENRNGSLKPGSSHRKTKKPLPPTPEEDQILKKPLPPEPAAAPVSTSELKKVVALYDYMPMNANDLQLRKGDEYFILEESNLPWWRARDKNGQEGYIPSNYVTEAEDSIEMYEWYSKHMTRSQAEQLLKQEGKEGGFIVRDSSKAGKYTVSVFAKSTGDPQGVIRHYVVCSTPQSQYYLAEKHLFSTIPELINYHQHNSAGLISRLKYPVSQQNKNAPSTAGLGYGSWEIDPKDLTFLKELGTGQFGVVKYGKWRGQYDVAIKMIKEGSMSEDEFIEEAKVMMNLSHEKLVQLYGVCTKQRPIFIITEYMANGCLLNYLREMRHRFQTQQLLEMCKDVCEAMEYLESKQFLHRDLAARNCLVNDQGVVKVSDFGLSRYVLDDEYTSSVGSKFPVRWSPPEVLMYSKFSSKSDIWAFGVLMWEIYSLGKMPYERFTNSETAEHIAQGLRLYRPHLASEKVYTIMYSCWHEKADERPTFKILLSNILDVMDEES
Method in brief: (§3)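 Kinase reaction (50 μL): 40 mM Tris pH 7.4, 10 mM MgCl2, 0.1 mg/mL BSA, 1 mM DTT, 10 μM ATP, kinase and substrate, with 1% final DMSO. Run 40 min at 30 °C. Residual ATP read by Kinase-Glo Plus luminescence, inversely related to kinase activity.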

[12] = target: T3, Tyrosine-protein kinase JAK3 (Homo sapiens) (UniProt P52333); assay: Inhibition of JAK3 (unknown origin) at 300 uM measured after 40 mins in presence of ATP by luminescence assay relative to control; method in brief: as §3
T3 sequence (whole entry): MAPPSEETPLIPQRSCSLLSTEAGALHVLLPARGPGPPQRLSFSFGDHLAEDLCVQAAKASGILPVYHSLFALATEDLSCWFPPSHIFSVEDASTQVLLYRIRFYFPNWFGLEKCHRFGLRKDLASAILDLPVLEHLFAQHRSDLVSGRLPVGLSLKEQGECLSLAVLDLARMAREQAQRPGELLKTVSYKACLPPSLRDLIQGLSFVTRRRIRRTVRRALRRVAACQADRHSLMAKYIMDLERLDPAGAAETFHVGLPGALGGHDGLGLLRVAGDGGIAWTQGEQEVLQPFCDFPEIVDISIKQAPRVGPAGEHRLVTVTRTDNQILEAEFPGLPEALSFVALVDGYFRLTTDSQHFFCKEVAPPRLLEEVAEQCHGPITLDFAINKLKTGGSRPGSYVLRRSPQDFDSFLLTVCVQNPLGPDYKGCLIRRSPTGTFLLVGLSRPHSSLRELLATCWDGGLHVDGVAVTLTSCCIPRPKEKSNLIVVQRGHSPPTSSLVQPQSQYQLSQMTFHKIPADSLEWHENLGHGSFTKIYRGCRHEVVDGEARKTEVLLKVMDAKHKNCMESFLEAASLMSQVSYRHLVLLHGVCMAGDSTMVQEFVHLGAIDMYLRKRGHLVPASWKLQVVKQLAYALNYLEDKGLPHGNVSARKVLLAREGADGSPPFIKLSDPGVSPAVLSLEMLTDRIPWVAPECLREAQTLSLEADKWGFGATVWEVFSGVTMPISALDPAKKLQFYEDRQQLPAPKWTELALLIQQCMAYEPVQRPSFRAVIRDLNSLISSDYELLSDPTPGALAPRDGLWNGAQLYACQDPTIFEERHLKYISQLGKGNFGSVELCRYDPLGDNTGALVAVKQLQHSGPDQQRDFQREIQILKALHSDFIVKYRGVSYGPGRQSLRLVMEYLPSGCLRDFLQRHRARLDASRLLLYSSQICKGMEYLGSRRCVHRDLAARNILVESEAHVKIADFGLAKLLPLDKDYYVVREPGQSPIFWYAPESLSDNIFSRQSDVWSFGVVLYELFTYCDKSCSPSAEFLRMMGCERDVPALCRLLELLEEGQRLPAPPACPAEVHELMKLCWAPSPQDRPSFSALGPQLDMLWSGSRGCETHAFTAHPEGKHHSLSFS

[13] = target: Epidermal growth factor receptor (Homo sapiens) (UniProt P00533); assay: Inhibition of EGFR (unknown origin) at 300 uM measured after 40 mins in presence of ATP by luminescence assay relative to control; method in brief: as §3
Chain of Epidermal growth factor receptor (Homo sapiens) (P00533 whole entry): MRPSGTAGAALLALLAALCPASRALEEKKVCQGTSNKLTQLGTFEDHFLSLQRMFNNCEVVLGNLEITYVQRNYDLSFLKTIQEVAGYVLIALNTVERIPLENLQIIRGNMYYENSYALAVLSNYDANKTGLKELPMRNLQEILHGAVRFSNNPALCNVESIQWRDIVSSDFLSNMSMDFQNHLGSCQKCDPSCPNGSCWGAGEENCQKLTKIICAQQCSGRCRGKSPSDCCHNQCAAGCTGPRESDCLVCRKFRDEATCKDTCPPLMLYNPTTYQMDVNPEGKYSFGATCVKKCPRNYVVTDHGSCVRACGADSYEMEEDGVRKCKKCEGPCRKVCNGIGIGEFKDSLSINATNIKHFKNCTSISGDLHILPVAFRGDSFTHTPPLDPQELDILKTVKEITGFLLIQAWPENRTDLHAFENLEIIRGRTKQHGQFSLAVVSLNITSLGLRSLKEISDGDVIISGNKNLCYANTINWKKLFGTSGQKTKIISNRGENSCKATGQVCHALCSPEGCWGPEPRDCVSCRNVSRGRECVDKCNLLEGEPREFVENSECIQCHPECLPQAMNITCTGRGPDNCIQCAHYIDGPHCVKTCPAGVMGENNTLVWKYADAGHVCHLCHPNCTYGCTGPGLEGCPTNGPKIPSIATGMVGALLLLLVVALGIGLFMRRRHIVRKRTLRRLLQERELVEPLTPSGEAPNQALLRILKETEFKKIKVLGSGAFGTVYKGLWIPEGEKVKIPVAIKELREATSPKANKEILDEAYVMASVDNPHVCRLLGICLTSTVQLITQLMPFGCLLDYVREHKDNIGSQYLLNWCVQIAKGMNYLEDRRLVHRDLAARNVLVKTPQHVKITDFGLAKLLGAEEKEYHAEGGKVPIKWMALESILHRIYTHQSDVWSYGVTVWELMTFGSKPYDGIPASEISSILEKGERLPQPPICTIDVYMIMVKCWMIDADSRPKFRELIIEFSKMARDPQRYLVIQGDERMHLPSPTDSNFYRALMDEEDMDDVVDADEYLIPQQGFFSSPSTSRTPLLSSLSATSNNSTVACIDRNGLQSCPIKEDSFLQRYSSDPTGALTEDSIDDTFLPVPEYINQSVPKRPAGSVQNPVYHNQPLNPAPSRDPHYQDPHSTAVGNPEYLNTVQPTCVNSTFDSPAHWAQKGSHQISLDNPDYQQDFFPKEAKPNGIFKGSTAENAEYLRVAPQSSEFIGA

in vivo [14] = details: ICR, mouse, ip, 30 mg/kg
[15] = AUCt in 12 hrs fasted ICR mouse at 30 mg/kg, ip measured after 24 hrs by LC-MS/MS analysis; details: in vivo
in vivo [16] = details: ICR, mouse, ip, 30 mg/kg; remark: listed apart in the source
in vivo [17] = details: ICR, mouse, ip, 30 mg/kg; remark: listed apart in the source

Row | SMILES | half-life [1] [h] | half-life [2] [h] | half-life [4] [h] | also measured
1 | O=C(NCC1CCCCC1)N1C(=O)c2ccccc2S1(=O)=O | > 167 | 0.963 | > 167 | IC50 [3]: 16.4 µM
2 | O=C(NCc1ccc(Br)cc1)N1C(=O)c2ccccc2S1(=O)=O |  | 0.187 |  | 
3 | O=C(c1ccccc1)N1Cc2ccccc2S1(=O)=O | > 167 | > 167 | > 167 | 
4 | C#Cc1ccc(CNC(=O)N2C(=O)c3ccccc3S2(=O)=O)cc1 |  |  |  | Activity [5]: Dde; Activity [6]: Active
5 | O=C(NCc1ccccc1Br)N1C(=O)c2ccccc2S1(=O)=O | > 167 | 0.253 | > 167 | 
6 | O=C(c1ccccc1)N1C(=O)c2ccccc2S1(=O)=O | > 0.875 |  | > 167 | 
7 | O=C(NCc1cccs1)N1C(=O)c2ccccc2S1(=O)=O | > 167 | 0.365 | > 167 | 
8 | CCCNC(=O)N1C(=O)c2ccccc2S1(=O)=O | > 167 | 0.775 | > 167 | IC50 [3]: > 500 µM
9 | COc1ccc(CNC(=O)N2C(=O)c3ccccc3S2(=O)=O)cc1 |  | 0.187 |  | 
10 | O=C(NCc1cccc(Br)c1)N1C(=O)c2ccccc2S1(=O)=O | > 167 | 0.492 | > 167 | 
11 | O=C(Cc1ccccc1)N1C(=O)c2ccccc2S1(=O)=O | 3.4 |  | > 167 | 
12 | Cc1ccccc1CNC(=O)N1C(=O)c2ccccc2S1(=O)=O | > 167 | 0.792 | > 167 | IC50 [3]: 3.6 µM; Ratio IC50 (Homo sapiens [7]): > 25; Ratio IC50 (Homo sapiens [8]): 3.6; Ratio IC50 (Homo sapiens [9]): > 25; Ratio IC50 (Homo sapiens [10]): > 25
13 | COc1ccccc1CNC(=O)N1C(=O)c2ccccc2S1(=O)=O | > 167 | 1.12 | > 167 | inhibition [11]: < 50%; IC50 [3]: 1.7 µM; Ratio IC50 (Homo sapiens [7]): > 25; inhibition [12]: < 50%; Ratio IC50 (Homo sapiens [8]): > 25; Ratio IC50 (Homo sapiens [9]): > 25; Ratio IC50 (Homo sapiens [10]): > 25; inhibition [13]: < 50%
14 | O=C(OCc1ccccc1)N1C(=O)c2ccccc2S1(=O)=O | > 167 | < 0.0167 | > 167 | 
15 | COc1cccc(CNC(=O)N2C(=O)c3ccccc3S2(=O)=O)c1 | > 167 | 0.523 | > 167 | IC50 [3]: 1.9 µM; Ratio IC50 (Homo sapiens [7]): > 25; Ratio IC50 (Homo sapiens [8]): > 25; Ratio IC50 (Homo sapiens [9]): > 25; Ratio IC50 (Homo sapiens [10]): > 25
16 | O=C1NS(=O)(=O)c2ccccc21 [SACCHARIN] |  |  |  | Cmax at 12 h (in vivo [14]): 29900 ng/mL; AUC(0-t) at 12 h [15]: 14000 ng·h/mL; half-life at 12 h (in vivo [16]): 1.11 h; Tmax at 12 h (in vivo [17]): 0.25 h
17 | O=C(NCc1ccc(C(F)(F)F)cc1)N1C(=O)c2ccccc2S1(=O)=O | > 167 | 0.212 | > 167 | 
18 | O=C(CCc1ccccc1)N1C(=O)c2ccccc2S1(=O)=O | 5.78 |  | > 167 | 
19 | O=C(NCc1ccccc1Cl)N1C(=O)c2ccccc2S1(=O)=O | > 167 | 0.42 | > 167 | 
20 | O=C(NCc1cccc2ccccc12)N1C(=O)c2ccccc2S1(=O)=O | > 167 | 0.395 | > 167 | 
21 | O=C(NCc1ccccc1F)N1C(=O)c2ccccc2S1(=O)=O | > 167 | 0.598 | > 167 | IC50 [3]: 4.2 µM; Ratio IC50 (Homo sapiens [7]): > 25; Ratio IC50 (Homo sapiens [8]): 16.3; Ratio IC50 (Homo sapiens [9]): > 25; Ratio IC50 (Homo sapiens [10]): > 25
22 | O=C(c1ccccc1)N1Cc2ccccc2C1=O | > 167 | > 167 | > 167 | 
23 | O=C(Oc1ccccc1)N1C(=O)c2ccccc2S1(=O)=O | 3.04 |  | > 167 | 
24 | O=C(NCCc1ccccc1)N1C(=O)c2ccccc2S1(=O)=O | > 167 | 0.56 | > 167 | 
25 | O=C(NCc1ccccc1C(F)(F)F)N1C(=O)c2ccccc2S1(=O)=O | > 167 | 0.187 | > 167 | 
26 | CC(NC(=O)N1C(=O)c2ccccc2S1(=O)=O)c1ccccc1 (stereo not given) | > 167 | 0.663 | > 167 | IC50 [3]: 8.7 µM; Ratio IC50 (Homo sapiens [7]): > 25; Ratio IC50 (Homo sapiens [8]): 1.3; Ratio IC50 (Homo sapiens [9]): > 25; Ratio IC50 (Homo sapiens [10]): > 25
